Screening results deposited in PubChem BioAssay by several laboratories.
APP 5'UTR act: APP 5'UTR luciferase reporter activation; activation, % at 2 µM; SH-SY5Y APP 5'UTR luciferase reporter, luminescence; zero percent = DMSO vehicle wells; 190,000 tested, 1% active;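 active = activation above a set limit, based on mean plus 3 SD of controls, cut at about 140% in these data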
FLuc inhib CS: counter-screen for luciferase assay inhibitors: firefly luciferase inhibition; P08659; ATPLite firefly luciferase biochemical luminescence, 10 min; inhibition, % at 10 µM; 200,000 tested, 1.5% active;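 active = inhibition above about 50% when tested at 10 µM, limit read from the data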
Target sequence (P08659 whole entry, looked up): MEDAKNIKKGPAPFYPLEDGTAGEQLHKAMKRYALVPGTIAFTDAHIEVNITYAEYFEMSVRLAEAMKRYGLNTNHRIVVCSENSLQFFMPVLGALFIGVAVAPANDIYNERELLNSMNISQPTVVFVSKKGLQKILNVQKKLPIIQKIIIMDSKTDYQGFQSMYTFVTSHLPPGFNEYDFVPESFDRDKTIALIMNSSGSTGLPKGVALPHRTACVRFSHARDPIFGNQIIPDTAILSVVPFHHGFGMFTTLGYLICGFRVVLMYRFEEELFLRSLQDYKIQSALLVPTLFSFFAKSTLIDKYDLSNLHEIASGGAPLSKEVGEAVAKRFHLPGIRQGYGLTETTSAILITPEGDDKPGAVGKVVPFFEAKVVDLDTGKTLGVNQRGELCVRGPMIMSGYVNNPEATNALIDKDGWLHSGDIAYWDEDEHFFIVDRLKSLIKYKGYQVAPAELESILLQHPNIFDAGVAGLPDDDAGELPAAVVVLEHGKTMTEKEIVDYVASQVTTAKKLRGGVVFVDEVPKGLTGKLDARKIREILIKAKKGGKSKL
APP 5UTR inh: APP translation inhibition; 190,000 tested, 0.82% active; inhibition, % at 2 µM; SH-SY5Y APP 5'UTR-luciferase reporter, luminescence;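 active = inhibition above a set limit, derived from the sample mean plus 3 SD, cut at about 45% in these data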
NF-kB neuron act: compounds increasing NF-kB expression in human neuronal cells; NF-kB reporter expression; active compounds read high; fold change at 12.5 µM; 190,000 tested, 1.6% active; AID 1239; in the data active = fold change above about 3.3
STAT1 activator: activators of IFN-gamma induced STAT1 signaling. NIH 3T3 STAT1-luciferase reporter, luminescence; 100% = IFN-gamma alone, no compound. AID 932. 200,000 tested, 2.6% active. activation (% of control), % at 5.5 µM;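 active = activation above the screen-wide mean activation plus 3 SD, cut at about 130% in these data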
FLuc act counter: affects firefly luciferase, flagging false hits in luciferase stimulation screens | P08659 | ATPlite luciferase biochemical, luminescence, 10 min; 0 = ATP-free wells, 1 = DMSO control | activation factor at 10 µM | 200,000 tested, under 10 active;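 active = luciferase activation factor, scaled between plate controls, of at least 2 with compound at 10 µM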
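System: luciferase plus luciferin reagent, cell-free; medium: PBS as buffer for the ATP substrate; dosing: test compounds dosed from 2 mM stocks in 100% DMSO; timing: 10 min post-reagent at room temperature; measured by: luminescence measurement of luciferase light output; evaluation: luciferase activation, seen as luminescence increase over controls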
Of the large screens only hits and unclear results are named; the others gave an inactive call. Only some compounds are listed: those with a hit (about 4.8% of all), similar ones and a draw of the others.

COc1ccc(C(=O)Nn2c(SCC(=O)NCc3ccccc3)nc3ccccc3c2=O)cc1	none
O=[N+]([O-])c1ccc(Cc2nnc(-c3ccc(F)cc3)o2)cc1	none
O=C(Oc1ccc2c(c1)OCO2)c1cc2c(s1)CCC2	APP 5UTR inh 56
CCOC(=O)Nc1nc(-c2ccccc2)c(C(=O)c2ccc(Cl)cc2)s1	APP 5UTR inh 94, NF-kB neuron act 3.9
CN=C1CC(SC)=C1c1ccc(C)cc1	none
Cc1ccc(S(=O)(=O)O/N=C2\CCCc3ccccc32)cc1	none
Cc1cccnc1NC(=O)Nc1ccc(F)cc1	STAT1 activator 136.1
Nc1nn(-c2cccc(F)n2)cc1-c1ccc(Cl)cc1	APP 5'UTR act 251.2, FLuc inhib CS 56.9, NF-kB neuron act 11.9
CCc1ccc2nc(N3C(=O)C(O)=C(C(=O)c4ccco4)C3c3cccs3)sc2c1 (configuration not stated)	APP 5'UTR act 158.4
CC(/C=N/NC(=O)c1nn(C)c(C)c1Br)=C\c1ccccc1	FLuc inhib CS 79.9, STAT1 activator 131.9
N#Cc1c(/N=C/c2cccs2)sc2c1CCC2	FLuc inhib CS 62, STAT1 activator 140
CN(C)/C=C/C(=O)c1cnc(-c2cccc(Cl)c2)s1	STAT1 activator 138
CC(=O)c1ccc(Nc2cc(C)nc3ccccc23)cc1	none
CCCS/C(N)=N/N=C/c1ccccc1O	NF-kB neuron act 3.31
COC(=O)c1cccc(NC(N)=S)c1	none
COc1ccc(/C=C/C(=O)c2ccccc2)c(OC)c1	APP 5'UTR act 236.5, FLuc inhib CS 71.4, NF-kB neuron act 7.73, STAT1 activator 147.4
CCC1=Nc2cc(C(=O)NCc3ccco3)ccc2Sc2ccccc21	APP 5UTR inh 50.3
O=C(C1=C(O)C(=O)N(CCc2ccccc2)C1c1cccs1)c1ccco1 (configuration not stated)	none
C=CCSc1nc(C)c(CCCC)c(=O)[nH]1	none (no result: NF-kB neuron act)
Cc1cnc(NC(=O)c2ccc(OCC3CCCO3)cc2)s1 (configuration not stated)	FLuc inhib CS 95, NF-kB neuron act 3.9
Cc1ncoc1C(=O)Nc1ncc([N+](=O)[O-])s1	STAT1 activator 142
O=c1oc2ccccc2cc1N1CCOCC1	none
CCN(CC)C(=O)C(=O)c1cn(CCOc2ccccc2)c2ccccc12	none
CC(C)CN(CC(C)C)C(=O)c1cccc(S(=O)(=O)N2CCc3ccccc32)c1	none
CCOc1ccc(N=Nc2c(=O)[nH]n3c(=O)cc(C)[nH]c23)cc1	FLuc inhib CS 64
CN(C)C(=O)c1ccc(-n2cccn2)nc1	none
O=c1cc(CN2CCN(c3ccccc3O)CC2)nc2sccn12	none
Cc1c(C(=O)C(=O)N2CC=C(c3ccccc3)CC2)c2ccccc2n1C	APP 5UTR inh 82.0
N#Cc1c(/N=C/c2ccco2)sc2c1CCCCC2	FLuc inhib CS 94, STAT1 activator 138
O=C(CSc1nncc2ccccc12)N1CCCCC1	STAT1 activator 130.4
CCOC(=O)C1=NN(C(C)=O)C2(CC(=O)N(c3ccc(C)c(C)c3)C2=O)C1 (configuration not stated)	none
COc1ccc(-c2cn3ccc4ccccc4c3n2)cc1	APP 5'UTR act 217.3, FLuc inhib CS 68.1, NF-kB neuron act 13.5
CC(NC(=S)Nc1ccc([N+](=O)[O-])cc1)c1ccncc1 (configuration not stated)	none
CN(C)C(=O)CSc1cccc2cccnc12	NF-kB neuron act 5.12
O=C(CC(Nc1ccccc1)C(=O)O)c1ccccc1 (configuration not stated)	FLuc inhib CS 78, NF-kB neuron act 3.3 (no result: APP 5'UTR act, APP 5UTR inh, STAT1 activator)
C/C(=C/Cc1c(O)cc2oc(C)cc(=O)c2c1O)COC1OC(CO)C(O)C(O)C1O (configuration not stated)	none
CN(C)C(=O)CCc1nc(-c2ccc(C(C)(C)C)cc2)no1	FLuc inhib CS 52
COc1ccc(N2CCN(C(=O)NCc3ccc(OC)c(Cl)c3)CC2)cc1	none
CCc1n[n+](CC(=O)c2ccccc2)c(N)s1	APP 5'UTR act 142, FLuc inhib CS 70
Cc1ccsc1C(=O)OCc1csc(-c2ccccc2)n1	APP 5'UTR act 195, NF-kB neuron act 9.4
COc1ccccc1/C=C/C(=O)N1CCC(c2ccccc2)C1 (configuration not stated)	STAT1 activator 134
Cc1ccccc1C(=O)Nn1cnc2ccccc2c1=O	none
CN(C)C(=S)SCC(=O)Nc1ccc(Cl)cc1Cl	none
CC(=O)c1c(N2CCN(C)CC2)nc(=S)n(-c2cc(C)ccc2C)c1C	none
O=c1ccccn1Cc1c(F)cccc1Cl	none
COc1ccc(C(=O)Nn2c(SCC(=O)NCC3CCCO3)nc3ccccc3c2=O)cc1 (configuration not stated)	FLuc inhib CS 82
COc1ccc(-c2noc(CCCC(=O)N3CCOCC3)n2)cc1	none (no result: NF-kB neuron act)
CCOc1ccc(NC(=O)CC(c2ccccc2)c2ccc(F)cc2)cc1 (configuration not stated)	none
N#Cc1c(/N=C/c2cc(Br)cs2)sc2c1CCC2	none (no result: FLuc inhib CS, NF-kB neuron act, FLuc act counter)
CCn1c(SCC(=O)NCc2ccccc2)nc2nc3c(cc2c1=O)CCCC3	none
O=C(NCCC1=CCCCC1)c1cnc2n(c1=O)CCS2	STAT1 activator 133
Cc1ccc(S(=O)(=O)/C(C#N)=C/c2c[nH]c3ccccc23)cc1	none
CC1(C)Cc2c(sc(NC(=O)c3ccco3)c2C#N)CO1	FLuc inhib CS 75
COc1ccc(CCNC(=O)C2CCC(=O)N2CCc2ccccc2)cc1OC (configuration not stated)	none
Cc1ccc2nc(-c3ccc(NC(=O)CNC4CC4)cc3)sc2c1	APP 5'UTR act 199, NF-kB neuron act 5.3
COc1ccc(-c2nnc(NC(=O)C3CCCO3)s2)cc1 (configuration not stated)	STAT1 activator 142
COc1ccc2c(c1)CC/C(=C\c1ccc(OC)c(Cn3cccn3)c1)C2=O	none
COc1c(C)cc(C(=O)C2CCCN(C(=O)c3ccc4cc[nH]c4c3)C2)cc1C (configuration not stated)	none
CN(C)c1nc(NCc2ccccc2)nc(N/N=C/c2cccc(Br)c2)n1	none
CCN(CC)S(=O)(=O)c1cc(NC(=O)c2ccc(Br)s2)ccc1C	STAT1 activator 138
C=CCSc1ncc(-c2ccccc2)cn1	STAT1 activator 136
Cc1cccc(Cc2nnc(CCC(=O)N3CCCCC3c3nccs3)o2)c1 (configuration not stated)	none
CC(/C=C/c1ccco1)=N\NC(=O)COc1ccc(C)c(C)c1	none
O=C(/C=C/c1ccccc1)Nc1cc(C(=O)O)cc(C(=O)O)c1	none
O=C(CCNc1ccc(F)c(Cl)c1)c1ccco1	none
Cc1ccccc1SCCNC(=O)CCc1ccccc1	STAT1 activator 148.7
Cc1ccc(/C=N/NC(=O)c2ccoc2C)o1	STAT1 activator 132.1
O=C(Nc1ccc(OC(F)(F)F)cc1)C1=NCCN1	FLuc inhib CS 63
CN(C)CC(C)(C)CNS(=O)(=O)c1cccc(Cl)c1Cl	none
CCN(Cc1cc2ccccc2[nH]c1=O)C(=O)C(C)C	none
COC(=O)Nc1ccc(S(=O)(=O)N2CCCc3ccccc32)cc1	APP 5UTR inh 90
